According to ChEMBL document CHEMBL3124870, “Discovery and characterization of potent thiazoles versus methicillin- and vancomycin-resistant Staphylococcus aureus” (J Med Chem, 2014):
≈ marks a conversion by molar mass, not a printed value.

Key:
Staphylococcus aureus [1] = test: Antibacterial activity against methicillin-resistant Staphylococcus aureus NRS108 assessed as inhibition of visible growth by broth microdilution method; format: functional
Staphylococcus aureus [2] = test: Antibacterial activity against methicillin-resistant Staphylococcus aureus USA700 assessed as inhibition of visible growth by broth microdilution method; format: functional
Staphylococcus aureus [3] = test: Antibacterial activity against methicillin-resistant Staphylococcus aureus USA200 assessed as inhibition of visible growth by broth microdilution method; format: functional
Staphylococcus aureus [4] = test: Antibacterial activity against methicillin-resistant Staphylococcus aureus NRS107 assessed as inhibition of visible growth by broth microdilution method; format: functional
Staphylococcus aureus [5] = test: Antibacterial activity against methicillin-resistant Staphylococcus aureus USA1100 assessed as inhibition of visible growth by broth microdilution method; format: functional
Staphylococcus aureus [6] = test: Antibacterial activity against methicillin-resistant Staphylococcus aureus USA300 assessed as inhibition of visible growth by broth microdilution method; format: functional
Staphylococcus aureus [7] = test: Antibacterial activity against methicillin-resistant Staphylococcus aureus USA400 assessed as inhibition of visible growth by broth microdilution method; format: functional
HeLa = test: Cytotoxicity against human HeLa cells assessed as cell viability at 11 ug/ml by MTS assay; format: cell-based
Staphylococcus aureus [8] = test: Antibacterial activity against methicillin-resistant Staphylococcus aureus NRS119 assessed as inhibition of visible growth by broth microdilution method; format: functional
Staphylococcus aureus [9] = test: Antibacterial activity against vancomycin-intermediate Staphylococcus aureus LIM 3 assessed as inhibition of visible growth by broth microdilution method; format: functional
Staphylococcus aureus [10] = test: Antibacterial activity against vancomycin-intermediate Staphylococcus aureus HIP07256 assessed as inhibition of visible growth by broth microdilution method; format: functional
Staphylococcus aureus [11] = test: Antibacterial activity against methicillin-resistant Staphylococcus aureus USA800 assessed as inhibition of visible growth by broth microdilution method; format: functional
Staphylococcus aureus [12] = test: Antibacterial activity against methicillin-resistant Staphylococcus aureus NRS194 assessed as inhibition of visible growth by broth microdilution method; format: functional
Staphylococcus aureus [13] = test: Antibacterial activity against methicillin-resistant Staphylococcus aureus USA100 assessed as inhibition of visible growth by broth microdilution method; format: functional
Staphylococcus aureus [14] = test: Antibacterial activity against vancomycin-resistant Staphylococcus aureus assessed as inhibition of visible growth by broth microdilution method; format: functional
Staphylococcus aureus [15] = test: Antibacterial activity against methicillin-resistant Staphylococcus aureus ATCC 43300 assessed as inhibition of visible growth by broth microdilution method; format: functional
Staphylococcus aureus [16] = test: Antibacterial activity against methicillin-resistant Staphylococcus aureus USA1000 assessed as inhibition of visible growth by broth microdilution method; format: functional
Staphylococcus aureus [17] = test: Antibacterial activity against vancomycin-intermediate Staphylococcus aureus ATCC 700699 assessed as inhibition of visible growth by broth microdilution method; format: functional
Staphylococcus aureus [18] = test: Antibacterial activity against methicillin-resistant Staphylococcus aureus USA500 assessed as inhibition of visible growth by broth microdilution method; format: functional
Staphylococcus aureus [19] = test: Bactericidal activity against methicillin-resistant Staphylococcus aureus USA300 assessed as time required to complete elimination of bacteria by 3-log10 by time-kill assay; format: functional
Method in brief: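 Viable counts (CFU) followed over a 12-hour window; endpoint is a 3-log10 fall in CFU.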

MDCK [20] = test: Efflux ratio of apparent permeability from basolateral to apical side over apical to basolateral side in MDCK cells expressing MDR1 for 2 hrs by LC-MS/MS analysis; format: ADME, cell-based, Canis lupus familiaris; details: dog
Method in brief: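 Madin-Darby canine kidney cells transfected to overexpress MDR1 (P-glycoprotein 1). Apparent permeability (Papp, cm/sec) was measured in both the apical-to-basolateral and basolateral-to-apical directions. The efflux ratio was taken as Papp(B→A)/Papp(A→B).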

MDCK [21] = test: Apparent permeability from apical to basolateral side in MDCK cells expressing MDR1 for 2 hrs by LC-MS/MS analysis; format: ADME, cell-based, Canis lupus familiaris; details: dog
Caco-2 [22] = test: Apparent permeability across basolateral to apical to side in human Caco2 cells at 10 microM for 2 hrs by LC-MS/MS analysis; format: ADME, cell-based; details: caco-2, 2 h
Liver microsome = test: Half life in human liver microsomes by LC-MS/MS analysis; format: ADME
MDCK [23] = test: Apparent permeability from basolateral to apical side in MDCK cells expressing MDR1 for 2 hrs by LC-MS/MS analysis; format: ADME, cell-based, Canis lupus familiaris; details: dog
[24] = Aqueous solubility of compound in phosphate buffer assessed as solubility limit after 2 hrs by turbidity analysis; format: physicochemical
Caco-2 [25] = test: Efflux ratio of apparent permeability from basolateral to apical side over apical to basolateral side in human Caco2 cells at 10 microM for 2 hrs by LC-MS/MS analysis; format: ADME, cell-based; details: caco-2, 2 h
Method in brief: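 Caco-2 monolayer permeability was run under slightly acidic conditions, with the compound at 10 μM. Transfer was measured in the apical-to-basolateral and basolateral-to-apical directions. The efflux ratio was taken as B→A over A→B permeability.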

| SMILES | MIC (Staphylococcus aureus [1]) [µg/mL] | MIC (Staphylococcus aureus [2]) [µg/mL] | MIC (Staphylococcus aureus [3]) [µg/mL] | MIC (Staphylococcus aureus [4]) [µg/mL] | MIC (Staphylococcus aureus [5]) [µg/mL] | MIC (Staphylococcus aureus [6]) [µg/mL] | MIC (Staphylococcus aureus [7]) [µg/mL] | Activity (HeLa) | MIC (Staphylococcus aureus [8]) [µg/mL] | MIC (Staphylococcus aureus [9]) [µg/mL] | MIC (Staphylococcus aureus [10]) [µg/mL] | MIC (Staphylococcus aureus [11]) [µg/mL] | MIC (Staphylococcus aureus [12]) [µg/mL] | MIC (Staphylococcus aureus [13]) [µg/mL] | MIC (Staphylococcus aureus [14]) [µg/mL] | MIC (Staphylococcus aureus [15]) [µg/mL] | MIC (Staphylococcus aureus [16]) [µg/mL] | MIC (Staphylococcus aureus [17]) [µg/mL] | MIC (Staphylococcus aureus [18]) [µg/mL] | Time (Staphylococcus aureus [19]) [h] | further results |
| --- | --- | --- | --- | --- | --- | --- | --- | --- | --- | --- | --- | --- | --- | --- | --- | --- | --- | --- | --- | --- | --- |
| CCCc1ccc(-c2nc(C)c(/C(C)=N/NC(=N)N)s2)cc1 | 1.2 (≈ 3.8 µM) | 1.2 (≈ 3.8 µM) | 1.9 (≈ 6.02 µM) | 1.2 (≈ 3.8 µM) | 1.6 (≈ 5.07 µM) | 1.2 (≈ 3.8 µM) | 1.2 (≈ 3.8 µM) | Non-toxic | 1.9 (≈ 6.02 µM) | 1.6 (≈ 5.07 µM) | 1.9 (≈ 6.02 µM) | 1.9 (≈ 6.02 µM) | 1.9 (≈ 6.02 µM) | 1.6 (≈ 5.07 µM) | 1.2 (≈ 3.8 µM) | 1.2 (≈ 3.8 µM) | 1.6 (≈ 5.07 µM) | 1.9 (≈ 6.02 µM) | 1.9 (≈ 6.02 µM) |  |  |
| CCCCCc1ccc(-c2nc(C)c(/C(C)=N/NC(=N)N)s2)cc1 | 0.9 (≈ 2.62 µM) | 0.9 (≈ 2.62 µM) |  | 0.5 (≈ 1.46 µM) |  |  | 0.9 (≈ 2.62 µM) | Non-toxic | 0.9 (≈ 2.62 µM) |  | 0.7 (≈ 2.04 µM) | 0.7 (≈ 2.04 µM) | 1.1 (≈ 3.2 µM) |  |  | 0.8 (≈ 2.33 µM) |  |  |  | 2 |  |
| C/C(=N\NC(=N)N)c1sc(-c2ccc(-c3ccccc3)cc2)nc1C | 2 (≈ 5.72 µM) | 0.8 (≈ 2.29 µM) | 0.6 (≈ 1.72 µM) | 1.2 (≈ 3.43 µM) | 0.6 (≈ 1.72 µM) | 1 (≈ 2.86 µM) | 0.8 (≈ 2.29 µM) | Non-toxic | 0.6 (≈ 1.72 µM) | 0.6 (≈ 1.72 µM) | 0.5 (≈ 1.43 µM) | 1.2 (≈ 3.43 µM) | 1.4 (≈ 4.01 µM) | 2 (≈ 5.72 µM) | 0.6 (≈ 1.72 µM) | 0.6 (≈ 1.72 µM) | 0.8 (≈ 2.29 µM) | 0.6 (≈ 1.72 µM) | 1.6 (≈ 4.58 µM) |  |  |
| C/C(=N\NC(=N)N)c1sc(-c2ccc(C(C)(C)C)cc2)nc1C | 1.9 (≈ 5.77 µM) |  | 2.6 (≈ 7.89 µM) | 1 (≈ 3.04 µM) | 1.9 (≈ 5.77 µM) | 1.3 (≈ 3.95 µM) | 1.9 (≈ 5.77 µM) | Non-toxic | 1.9 (≈ 5.77 µM) | 1.6 (≈ 4.86 µM) | 1.9 (≈ 5.77 µM) | 1.3 (≈ 3.95 µM) | 2.6 (≈ 7.89 µM) | 1.3 (≈ 3.95 µM) | 1.6 (≈ 4.86 µM) | 1.9 (≈ 5.77 µM) |  | 1.6 (≈ 4.86 µM) | 1.3 (≈ 3.95 µM) |  |  |
| CCCCc1ccc(-c2nc(C)c(/C(C)=N/NC(=N)N)s2)cc1 | 1.4 (≈ 4.25 µM) | 1.8 (≈ 5.46 µM) | 2.8 (≈ 8.5 µM) | 1.4 (≈ 4.25 µM) | 2.8 (≈ 8.5 µM) | 1.4 (≈ 4.25 µM) | 1.4 (≈ 4.25 µM) | Non-toxic | 1.4 (≈ 4.25 µM) | 1.4 (≈ 4.25 µM) | 1.4 (≈ 4.25 µM) | 2.3 (≈ 6.98 µM) | 1.4 (≈ 4.25 µM) | 5.5 (≈ 16.7 µM) | 1.4 (≈ 4.25 µM) | 2.8 (≈ 8.5 µM) | 1.4 (≈ 4.25 µM) | 1.4 (≈ 4.25 µM) | 1.4 (≈ 4.25 µM) | 2 | Ratio (MDCK [20]): 5; Papp (MDCK [21]): 0.7 ×10⁻⁶ cm/s; Papp (Caco-2 [22]): 2.2 ×10⁻⁶ cm/s; t1/2 (Liver microsome): 28.8 min; Papp (MDCK [23]): 3.6 ×10⁻⁶ cm/s; solubility kinetic at 2 h [24]: 62.6 µM (≈ 20.6 µg/mL); Ratio (Caco-2 [25]): > 2 |
| COC(=O)[C@H]1[C@H]2C[C@@H]3c4[nH]c5cc(OC)ccc5c4CCN3C[C@H]2C[C@@H](OC(=O)c2cc(OC)c(OC)c(OC)c2)[C@@H]1OC [RESERPINE] |  |  |  |  |  |  |  |  |  |  |  |  |  |  |  |  |  |  |  |  | solubility kinetic at 2 h [24]: 31.3 µM (≈ 19.1 µg/mL) |
